Experimental data: ChEMBL document CHEMBL5058577, “EUbOPEN Chemogenomics Library 2 (Multiplex)” (2022)

System: HEK-293T
Experiment: Multiplex assay against HEK293T
Format: toxicity, cell-based
Conditions: human
Procedure, shortened: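 Cells stained live at seeding with Hoechst33342, BioTracker Green Microtubule Cytoskeleton Dye, MitoTracker Red and Annexin V Alexa Fluor 680 were imaged on a CQ1 microscope at 37°C and 5% CO2 after compound addition. Their classification by CellPathfinder machine-learning gating ran from Hoechst high-intensity objects versus normal cells, to healthy, pyknosed or fragmented nuclei among normal cells, to mitotic or apoptotic among pyknosed cells. Tubulin, mitochondrial-mass and membrane-permeability phenotypes are per cents of healthy-nucleus cells.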

[1] = 12 h, 1 µM, compound concentration 1 uM, replicate 1
[2] = 12 h, 1 µM, compound concentration 1 uM, replicate 2
[3] = 12 h, 10 µM, compound concentration 10 uM, replicate 1
[4] = 12 h, 10 µM, compound concentration 10 uM, replicate 2
[5] = 24 h, 1 µM, compound concentration 1 uM, replicate 1
[6] = 24 h, 1 µM, compound concentration 1 uM, replicate 2
[7] = 24 h, 10 µM, compound concentration 10 uM, replicate 1
[8] = 24 h, 10 µM, compound concentration 10 uM, replicate 2
[9] = 48 h, 1 µM, compound concentration 1 uM, replicate 1
[10] = 48 h, 1 µM, compound concentration 1 uM, replicate 2
[11] = 48 h, 10 µM, compound concentration 10 uM, replicate 1
[12] = 48 h, 10 µM, compound concentration 10 uM, replicate 2

CCn1c(-c2nc3cc(C(=O)N4CCCC(N)C4)ccc3n2C)cc2ccccc21.Cl (configuration not stated)
Population Apoptotic (%) [1]: 54% | Population Fragmented Nuclei (%) [1]: 9% | Population Healthy Nuclei (%) [1]: 77% | Population Hoechst High Intensity Objects (%) [1]: 7% | Population Membrane Permeable-Phenotype (%) [1]: 0% | Population Mitochondria Different-Phenotype (%) [1]: 52% | Population Mitotic Cells (%) [1]: 45% | Population Normal (%) [1]: 92% | Population Pyknosed Nuclei (%) [1]: 13% | Population Tubulin-Different-Phenotype (%) [1]: 33% | Total Cell Count [1]: 351 | Population Apoptotic (%) [2]: 47% | Population Fragmented Nuclei (%) [2]: 5% | Population Healthy Nuclei (%) [2]: 81% | Population Hoechst High Intensity Objects (%) [2]: 6% | Population Mitochondria Different-Phenotype (%) [2]: 69% | Population Mitotic Cells (%) [2]: 52% | Population Normal (%) [2]: 93% | Population Tubulin-Different-Phenotype (%) [2]: 20% | Total Cell Count [2]: 312 | Population Apoptotic (%) [3]: 53% | Population Fragmented Nuclei (%) [3]: 8% | Population Healthy Nuclei (%) [3]: 74% | Population Hoechst High Intensity Objects (%) [3]: 11% | Population Membrane Permeable-Phenotype (%) [3]: 0% | Population Mitochondria Different-Phenotype (%) [3]: 85% | Population Mitotic Cells (%) [3]: 46% | Population Normal (%) [3]: 88% | Population Pyknosed Nuclei (%) [3]: 17% | Population Tubulin-Different-Phenotype (%) [3]: 75% | Total Cell Count [3]: 406 | Population Fragmented Nuclei (%) [4]: 6% | Population Healthy Nuclei (%) [4]: 78% | Population Hoechst High Intensity Objects (%) [4]: 8% | Population Normal (%) [4]: 91% | Population Pyknosed Nuclei (%) [4]: 15% | Population Tubulin-Different-Phenotype (%) [4]: 64% | Total Cell Count [4]: 398 | Population Apoptotic (%) [5]: 35% | Population Fragmented Nuclei (%) [5]: 9% | Population Healthy Nuclei (%) [5]: 80% | Population Hoechst High Intensity Objects (%) [5]: 6% | Population Membrane Permeable-Phenotype (%) [5]: 0% | Population Mitochondria Different-Phenotype (%) [5]: 37% | Population Mitotic Cells (%) [5]: 64% | Population Normal (%) [5]: 93% | Population Pyknosed Nuclei (%) [5]: 10% | Population Tubulin-Different-Phenotype (%) [5]: 22% | Total Cell Count [5]: 459 | Population Apoptotic (%) [6]: 39% | Population Healthy Nuclei (%) [6]: 79% | Population Hoechst High Intensity Objects (%) [6]: 4% | Population Mitochondria Different-Phenotype (%) [6]: 49% | Population Mitotic Cells (%) [6]: 60% | Population Normal (%) [6]: 95% | Population Pyknosed Nuclei (%) [6]: 11% | Population Tubulin-Different-Phenotype (%) [6]: 14% | Total Cell Count [6]: 383 | Population Apoptotic (%) [7]: 51% | Population Fragmented Nuclei (%) [7]: 11% | Population Healthy Nuclei (%) [7]: 70% | Population Hoechst High Intensity Objects (%) [7]: 12% | Population Membrane Permeable-Phenotype (%) [7]: 1% | Population Mitochondria Different-Phenotype (%) [7]: 72% | Population Mitotic Cells (%) [7]: 48% | Population Normal (%) [7]: 87% | Population Pyknosed Nuclei (%) [7]: 18% | Population Tubulin-Different-Phenotype (%) [7]: 64% | Total Cell Count [7]: 449 | Population Apoptotic (%) [8]: 40% | Population Fragmented Nuclei (%) [8]: 8% | Population Healthy Nuclei (%) [8]: 78% | Population Hoechst High Intensity Objects (%) [8]: 9% | Population Membrane Permeable-Phenotype (%) [8]: 0% | Population Mitochondria Different-Phenotype (%) [8]: 83% | Population Mitotic Cells (%) [8]: 59% | Population Normal (%) [8]: 90% | Population Pyknosed Nuclei (%) [8]: 13% | Population Tubulin-Different-Phenotype (%) [8]: 58% | Total Cell Count [8]: 471 | Population Apoptotic (%) [9]: 20% | Population Fragmented Nuclei (%) [9]: 12% | Population Healthy Nuclei (%) [9]: 79% | Population Hoechst High Intensity Objects (%) [9]: 5% | Population Membrane Permeable-Phenotype (%) [9]: 1% | Population Mitochondria Different-Phenotype (%) [9]: 28% | Population Mitotic Cells (%) [9]: 79% | Population Normal (%) [9]: 94% | Population Pyknosed Nuclei (%) [9]: 8% | Population Tubulin-Different-Phenotype (%) [9]: 17% | Total Cell Count [9]: 771 | Population Apoptotic (%) [10]: 14% | Population Fragmented Nuclei (%) [10]: 13% | Population Healthy Nuclei (%) [10]: 81% | Population Hoechst High Intensity Objects (%) [10]: 4% | Population Membrane Permeable-Phenotype (%) [10]: 0% | Population Mitochondria Different-Phenotype (%) [10]: 30% | Population Mitotic Cells (%) [10]: 85% | Population Normal (%) [10]: 95% | Population Pyknosed Nuclei (%) [10]: 5% | Population Tubulin-Different-Phenotype (%) [10]: 11% | Total Cell Count [10]: 640 | Population Apoptotic (%) [11]: 50% | Population Fragmented Nuclei (%) [11]: 14% | Population Healthy Nuclei (%) [11]: 73% | Population Hoechst High Intensity Objects (%) [11]: 15% | Population Membrane Permeable-Phenotype (%) [11]: 0% | Population Mitochondria Different-Phenotype (%) [11]: 65% | Population Mitotic Cells (%) [11]: 49% | Population Normal (%) [11]: 84% | Population Pyknosed Nuclei (%) [11]: 12% | Population Tubulin-Different-Phenotype (%) [11]: 63% | Total Cell Count [11]: 605 | Population Apoptotic (%) [12]: 52% | Population Fragmented Nuclei (%) [12]: 10% | Population Healthy Nuclei (%) [12]: 79% | Population Hoechst High Intensity Objects (%) [12]: 8% | Population Mitochondria Different-Phenotype (%) [12]: 71% | Population Mitotic Cells (%) [12]: 47% | Population Normal (%) [12]: 91% | Population Pyknosed Nuclei (%) [12]: 9% | Total Cell Count [12]: 613
